From ChEMBL document CHEMBL5705899 (Biochem J, 2014)
Activity calls are given as the source filed them. The calls are words filed in the database; no cut-off is given here.

Assays:
[1] = target: Phosphatidylinositol 4,5-bisphosphate 3-kinase catalytic subunit alpha isoform (Homo sapiens, UniProt P42336); test: Inhibition of PI3Kalpha (unknown origin) using PtdIns(4,5)P2 as substrate preincubated for 20 mins followed by substrate addition and measured after 80 mins by Kinase-Glo assay
Outline: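 PIK3CA at 20 nM in 50 mM Tris/HCl pH 7.4, 0.05% CHAPSO, 10 mM MgCl2 and 2.1 mM DTT was pre-incubated with inhibitor at varying concentrations for 20 min. Then 80 μM PtdIns(4,5)P2 and 8 μM ATP (below apparent Km) were added, with 2% DMSO final. The reaction ran 80 min at ambient temperature, followed by Kinase-Glo Plus for 20 min and a luminescence read.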

[2] = target: Glycogen synthase kinase-3 beta (Homo sapiens) (UniProt P49841); test: (§1) Inhibition of recombinant human His6-tagged GSK3beta (2 to 420 residues) expressed in baculovirus infected Sf21 cells assessed as remaining activity at 1 uM using phospho-GS2 peptide as substrate incubated for 30 mins in presence of [gamma-33P]ATP by filter binding method relative to control
[3] = target: Cyclin-dependent kinase 4/cyclin D1 (Homo sapiens) (UniProt P11802+P24385); test: Inhibition of human CDK4/CyclinD1 at 1 uM using RBER-CHKtide, as substrate in presence of 33P-ATP by ProQinase assay; assay type: protein-complex assay
[4] = target: Inhibitor of nuclear factor kappa-B kinase subunit alpha (Homo sapiens) (UniProt O15111); test: Inhibition of human IKKalpha at 1 uM using RBER-CHKtide as substrate in presence of 33P-ATP by ProQinase assay
[5] = target: CDK2/Cyclin A2 (Homo sapiens) (UniProt P24941+P20248); test: Inhibition of human CDK2/CycA2 at 1 uM using RBER-CHKtide as substrate in presence of 33P-ATP by ProQinase assay; assay type: protein-complex assay
[6] = target: Mitogen-activated protein kinase 10 (Homo sapiens) (UniProt P53779); test: Inhibition of recombinant human N-terminal GST/C-terminal His6-tagged JNK3 (40 to 422 residues) expressed in Escherichia coli assessed as remaining activity at 1 uM using ATF2 as substrate incubated for 30 mins in presence of [gamma-33P]ATP by filter binding method relative to control
[7] = target: Tyrosine-protein kinase BTK (Homo sapiens) (UniProt Q06187); test: Inhibition of human BTK at 1 uM using polyEY as substrate in presence of 33P-ATP by ProQinase assay
[8] = target: Sphingosine kinase 2 (Homo sapiens) (UniProt Q9NRA0); test: Inhibition of recombinant human N-terminal His6-tagged SPHK2 (1 to 654 residues) expressed in baculovirus expression system at 1 uM using sphingosine as substrate incubated for 40 mins by ADP-Glo assay
[9] = target: High affinity nerve growth factor receptor (Homo sapiens) (UniProt P04629); test: Inhibition of human TRKA at 1 uM using PolyEY as substrate in presence of 33P-ATP by ProQinase assay
[10] = target: RAC-alpha serine/threonine-protein kinase (Homo sapiens) (UniProt P31749); test: Inhibition of human AKT1 at 1 uM using RBER-GSK3 as substrate in presence of 33P-ATP by ProQinase assay
[11] = target: MAP kinase-activated protein kinase 5 (Homo sapiens) (UniProt Q8IW41); test: Inhibition of recombinant human His6-tagged PRAK (1 to 471 residues) expressed in baculovirus infected Sf21 cells assessed as remaining activity at 1 uM using phosphorylase b peptide as substrate incubated for 30 mins in presence of [gamma-33P]ATP by filter binding method relative to control
[12] = target: Ephrin type-B receptor 1 (Homo sapiens) (UniProt P54762); test: Inhibition of recombinant human N-terminal His6-tagged EPHB1 (565 to 984 residues) expressed in baculovirus infected Sf21 cells assessed as remaining activity at 1 uM using Poly (Glu,Tyr) as substrate incubated for 30 mins in presence of [gamma-33P]ATP by filter binding method relative to control
[13] = target: Eukaryotic elongation factor 2 kinase (Homo sapiens) (UniProt O00418); test: Inhibition of recombinant human N-terminal GST-tagged EF2K (2 to 725 residues) expressed in Escherichia coli assessed as remaining activity at 1 uM using RKKFGESKTKTKEFL as substrate incubated for 30 mins in presence of [gamma-33P]ATP by filter binding method relative to control
[14] = target: Mitogen-activated protein kinase kinase kinase 1 (Homo sapiens) (UniProt Q13233); test: Inhibition of human MAP3K1 at 1 uM using bio-4xCHKT as substrate in presence of 33P-ATP by ProQinase assay
[15] = target: Insulin receptor-related protein (Homo sapiens) (UniProt P14616); test: Inhibition of recombinant human N-terminal His6-tagged IRR (944 to 1236 residues) expressed in baculovirus infected Sf21 cells assessed as remaining activity at 1 uM using MBP as substrate incubated for 30 mins in presence of [gamma-33P]ATP by filter binding method relative to control
[16] = target: Phosphatidylinositol 4-phosphate 5-kinase type-1 alpha (Homo sapiens, UniProt Q99755); test: Inhibition of human PIP5K1A using PI/PS as substrate by ADP-Glo assay
[17] = target: Protein kinase C theta type (Homo sapiens) (UniProt Q04759); test: Inhibition of human PKCtheta at 1 uM using 3xChocktide-PKC as substrate in presence of 33P-ATP by ProQinase assay
[18] = target: Death-associated protein kinase 3 (Homo sapiens) (UniProt O43293); test: Inhibition of human DAPK3 at 1 uM using RBER-GSK3 as substrate in presence of 33P-ATP by ProQinase assay
[19] = target: Serine/threonine-protein kinase MARK2 (Homo sapiens) (UniProt Q7KZI7); test: as §1, with “human N-terminal” for “human”, “MARK2” for “GSK3beta”, “691” for “420”, “KKKVSRSGLYRSPSMPENLNRPR” for “phospho-GS2 peptide”
[20] = target: Serine/threonine-protein kinase MARK1 (Homo sapiens) (UniProt Q9P0L2); test: Inhibition of human MARK1 at 1 uM using RBER-CHKtide as substrate in presence of 33P-ATP by ProQinase assay
[21] = target: Serine/threonine-protein kinase PLK4 (Homo sapiens) (UniProt O00444); test: Inhibition of human SAK at 1 uM using p38-alpha KA as substrate in presence of 33P-ATP by ProQinase assay
[22] = target: Calcium/calmodulin-dependent protein kinase kinase 2 (Homo sapiens) (UniProt Q96RR4); test: Inhibition of human CAMKK2 at 1 uM using RBER-GSK3 as substrate in presence of 33P-ATP by ProQinase assay
[23] = target: Dual specificity protein kinase CLK4 (Homo sapiens) (UniProt Q9HAZ1); test: Inhibition of human CLK4 at 1 uM using MBP as substrate in presence of 33P-ATP by ProQinase assay
Chain of Dual specificity protein kinase CLK4 (Homo sapiens) (Q9HAZ1 whole entry, looked up): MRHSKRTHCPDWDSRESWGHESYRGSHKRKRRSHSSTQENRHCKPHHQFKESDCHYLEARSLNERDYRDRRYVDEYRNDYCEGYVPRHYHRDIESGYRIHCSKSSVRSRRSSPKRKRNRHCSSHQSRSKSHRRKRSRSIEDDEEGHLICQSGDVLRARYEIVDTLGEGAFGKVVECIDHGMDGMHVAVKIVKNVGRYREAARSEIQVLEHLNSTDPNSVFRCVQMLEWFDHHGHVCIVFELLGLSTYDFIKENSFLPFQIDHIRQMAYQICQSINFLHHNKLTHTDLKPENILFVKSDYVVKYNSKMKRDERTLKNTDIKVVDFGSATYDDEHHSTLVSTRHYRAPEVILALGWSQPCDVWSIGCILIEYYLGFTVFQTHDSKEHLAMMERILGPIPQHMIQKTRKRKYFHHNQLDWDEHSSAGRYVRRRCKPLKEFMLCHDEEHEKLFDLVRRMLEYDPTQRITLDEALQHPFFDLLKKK

Chain of Mitogen-activated protein kinase 10 (Homo sapiens) (P53779 whole entry, the tested form may be a part): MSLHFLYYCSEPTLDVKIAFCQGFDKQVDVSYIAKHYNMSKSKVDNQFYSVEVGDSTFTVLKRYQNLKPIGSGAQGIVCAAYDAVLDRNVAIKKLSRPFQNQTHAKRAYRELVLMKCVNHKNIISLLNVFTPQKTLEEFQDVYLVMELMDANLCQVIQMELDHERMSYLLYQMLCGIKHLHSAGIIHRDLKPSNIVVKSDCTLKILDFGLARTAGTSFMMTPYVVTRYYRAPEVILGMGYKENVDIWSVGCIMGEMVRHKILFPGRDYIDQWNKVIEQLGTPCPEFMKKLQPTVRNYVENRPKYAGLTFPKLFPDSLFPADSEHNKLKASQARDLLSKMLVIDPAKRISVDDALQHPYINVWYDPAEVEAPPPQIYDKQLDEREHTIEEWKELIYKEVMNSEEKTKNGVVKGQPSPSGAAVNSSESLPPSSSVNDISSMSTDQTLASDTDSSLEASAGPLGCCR
Chain of Protein kinase C theta type (Homo sapiens) (Q04759 whole entry, looked up): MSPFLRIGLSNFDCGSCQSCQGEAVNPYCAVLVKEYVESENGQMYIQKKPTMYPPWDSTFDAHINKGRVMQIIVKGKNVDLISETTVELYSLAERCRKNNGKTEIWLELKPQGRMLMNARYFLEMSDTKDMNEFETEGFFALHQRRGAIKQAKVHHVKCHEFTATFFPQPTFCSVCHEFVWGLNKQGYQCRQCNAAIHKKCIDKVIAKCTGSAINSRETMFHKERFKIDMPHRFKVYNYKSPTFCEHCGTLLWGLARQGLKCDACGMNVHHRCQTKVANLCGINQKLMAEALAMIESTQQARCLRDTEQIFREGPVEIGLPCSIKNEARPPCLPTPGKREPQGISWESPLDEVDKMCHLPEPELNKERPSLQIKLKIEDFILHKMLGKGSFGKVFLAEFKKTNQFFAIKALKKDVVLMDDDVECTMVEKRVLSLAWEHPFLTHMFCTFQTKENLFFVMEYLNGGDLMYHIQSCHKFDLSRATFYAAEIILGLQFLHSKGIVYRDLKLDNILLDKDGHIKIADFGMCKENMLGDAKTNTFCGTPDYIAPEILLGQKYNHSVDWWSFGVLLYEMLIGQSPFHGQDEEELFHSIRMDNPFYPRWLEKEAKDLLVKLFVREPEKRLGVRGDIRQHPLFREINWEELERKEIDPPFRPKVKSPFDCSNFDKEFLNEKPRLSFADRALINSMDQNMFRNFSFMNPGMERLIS
Chain of Ephrin type-B receptor 1 (Homo sapiens) (P54762 whole entry, the tested form may be a part): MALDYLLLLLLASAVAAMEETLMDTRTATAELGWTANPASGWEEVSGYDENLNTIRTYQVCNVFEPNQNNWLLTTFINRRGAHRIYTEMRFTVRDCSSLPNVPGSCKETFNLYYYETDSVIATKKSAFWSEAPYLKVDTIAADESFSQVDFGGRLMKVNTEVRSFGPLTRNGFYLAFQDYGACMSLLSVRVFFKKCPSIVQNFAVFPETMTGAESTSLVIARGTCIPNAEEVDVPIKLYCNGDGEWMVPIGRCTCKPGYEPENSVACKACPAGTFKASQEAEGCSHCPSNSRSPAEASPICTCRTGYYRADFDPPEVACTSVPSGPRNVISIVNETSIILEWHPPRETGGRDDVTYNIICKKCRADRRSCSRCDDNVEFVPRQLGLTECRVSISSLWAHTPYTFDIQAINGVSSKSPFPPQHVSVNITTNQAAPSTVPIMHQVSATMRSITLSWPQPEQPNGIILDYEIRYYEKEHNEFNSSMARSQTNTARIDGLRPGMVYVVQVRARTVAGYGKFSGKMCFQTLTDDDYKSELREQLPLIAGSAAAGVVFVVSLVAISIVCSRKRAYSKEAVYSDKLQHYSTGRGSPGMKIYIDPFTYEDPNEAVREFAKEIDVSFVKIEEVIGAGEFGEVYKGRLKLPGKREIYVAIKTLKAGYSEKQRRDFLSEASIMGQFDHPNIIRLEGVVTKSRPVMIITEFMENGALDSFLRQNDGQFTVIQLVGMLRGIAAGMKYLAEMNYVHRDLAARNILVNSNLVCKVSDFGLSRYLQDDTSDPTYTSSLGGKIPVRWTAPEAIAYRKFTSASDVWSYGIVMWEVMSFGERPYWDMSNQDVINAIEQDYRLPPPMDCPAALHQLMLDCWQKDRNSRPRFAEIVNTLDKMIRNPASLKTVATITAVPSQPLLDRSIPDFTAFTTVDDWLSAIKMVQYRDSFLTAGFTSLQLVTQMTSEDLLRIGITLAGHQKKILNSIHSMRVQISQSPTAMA
Chain of Inhibitor of nuclear factor kappa-B kinase subunit alpha (Homo sapiens) (O15111 whole entry): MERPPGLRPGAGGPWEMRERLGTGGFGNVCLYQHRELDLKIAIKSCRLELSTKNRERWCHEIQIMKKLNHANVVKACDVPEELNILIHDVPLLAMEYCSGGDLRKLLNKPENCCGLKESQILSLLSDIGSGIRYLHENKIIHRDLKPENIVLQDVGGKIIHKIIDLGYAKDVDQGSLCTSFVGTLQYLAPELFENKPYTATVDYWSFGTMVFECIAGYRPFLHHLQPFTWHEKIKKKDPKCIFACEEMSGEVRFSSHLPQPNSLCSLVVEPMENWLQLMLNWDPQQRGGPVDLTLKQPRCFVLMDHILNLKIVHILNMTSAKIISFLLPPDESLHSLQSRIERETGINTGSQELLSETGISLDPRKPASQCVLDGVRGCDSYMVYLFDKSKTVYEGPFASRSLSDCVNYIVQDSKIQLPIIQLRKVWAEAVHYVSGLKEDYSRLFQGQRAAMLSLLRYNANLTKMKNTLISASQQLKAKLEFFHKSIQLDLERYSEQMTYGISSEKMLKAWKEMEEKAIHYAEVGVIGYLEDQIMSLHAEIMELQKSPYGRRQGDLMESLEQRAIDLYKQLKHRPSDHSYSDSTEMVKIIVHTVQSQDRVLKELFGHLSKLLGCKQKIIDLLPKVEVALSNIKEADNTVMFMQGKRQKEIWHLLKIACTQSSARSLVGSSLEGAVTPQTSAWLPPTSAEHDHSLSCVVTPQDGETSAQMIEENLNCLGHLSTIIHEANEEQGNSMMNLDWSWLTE
Chain of MAP kinase-activated protein kinase 5 (Homo sapiens) (Q8IW41 whole entry, the tested form may be a part): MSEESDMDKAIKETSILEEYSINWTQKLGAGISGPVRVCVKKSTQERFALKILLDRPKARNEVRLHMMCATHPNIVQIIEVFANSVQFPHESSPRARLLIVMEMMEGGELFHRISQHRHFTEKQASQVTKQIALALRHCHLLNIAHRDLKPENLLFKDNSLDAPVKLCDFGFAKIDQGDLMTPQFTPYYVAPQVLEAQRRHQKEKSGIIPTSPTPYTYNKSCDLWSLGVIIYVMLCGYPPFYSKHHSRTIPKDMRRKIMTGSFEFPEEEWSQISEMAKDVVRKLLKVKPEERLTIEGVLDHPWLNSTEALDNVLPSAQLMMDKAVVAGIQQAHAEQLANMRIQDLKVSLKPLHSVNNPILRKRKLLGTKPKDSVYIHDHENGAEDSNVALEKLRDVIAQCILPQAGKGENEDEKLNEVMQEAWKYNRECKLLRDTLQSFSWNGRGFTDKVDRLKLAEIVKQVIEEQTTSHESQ
Chain of Tyrosine-protein kinase BTK (Homo sapiens) (Q06187 whole entry, the tested form may be a part): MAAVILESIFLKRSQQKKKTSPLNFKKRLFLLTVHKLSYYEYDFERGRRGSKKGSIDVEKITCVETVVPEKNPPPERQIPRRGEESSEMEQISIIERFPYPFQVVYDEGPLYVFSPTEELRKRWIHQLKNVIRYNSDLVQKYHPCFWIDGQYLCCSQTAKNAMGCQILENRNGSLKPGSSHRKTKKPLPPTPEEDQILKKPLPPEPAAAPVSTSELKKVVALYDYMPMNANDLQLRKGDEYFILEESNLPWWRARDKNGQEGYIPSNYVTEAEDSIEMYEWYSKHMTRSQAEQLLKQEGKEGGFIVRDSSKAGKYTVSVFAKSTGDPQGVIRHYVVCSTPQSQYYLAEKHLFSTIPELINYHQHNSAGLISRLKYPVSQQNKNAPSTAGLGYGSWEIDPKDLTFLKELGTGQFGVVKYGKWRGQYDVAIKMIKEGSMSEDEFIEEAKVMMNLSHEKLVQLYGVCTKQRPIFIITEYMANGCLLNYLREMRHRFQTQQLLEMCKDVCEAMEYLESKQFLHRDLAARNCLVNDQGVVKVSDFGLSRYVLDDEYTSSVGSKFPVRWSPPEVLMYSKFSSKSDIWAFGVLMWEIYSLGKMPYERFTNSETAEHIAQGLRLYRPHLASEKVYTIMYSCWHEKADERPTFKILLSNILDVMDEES
Chain of Death-associated protein kinase 3 (Homo sapiens) (O43293 whole entry, looked up): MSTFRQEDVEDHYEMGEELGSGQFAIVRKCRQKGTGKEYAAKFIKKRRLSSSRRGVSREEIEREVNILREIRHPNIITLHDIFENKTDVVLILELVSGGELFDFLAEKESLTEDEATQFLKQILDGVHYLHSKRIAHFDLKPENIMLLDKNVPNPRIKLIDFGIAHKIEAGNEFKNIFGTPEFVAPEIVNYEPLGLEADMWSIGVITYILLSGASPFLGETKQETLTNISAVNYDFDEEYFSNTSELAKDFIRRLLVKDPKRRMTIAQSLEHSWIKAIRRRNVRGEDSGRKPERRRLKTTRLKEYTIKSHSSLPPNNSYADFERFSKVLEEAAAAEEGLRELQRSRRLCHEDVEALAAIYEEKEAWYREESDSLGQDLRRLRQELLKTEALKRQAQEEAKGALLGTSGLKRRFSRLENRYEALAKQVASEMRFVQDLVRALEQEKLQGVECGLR

CC(C)(O)CNc1ncc(-c2ccnc(Nc3ccnc(Cl)c3)n2)c(CC2CC2)n1
IC50 [1]: 8.04 µM
Activity [2]: 51%
inhibition [3]: inactive
inhibition [4]: inactive
inhibition [5]: inactive
Activity [6]: 95%
inhibition [7]: inactive
inhibition [8]: inactive
inhibition [9]: inactive
inhibition [10]: inactive
Activity [11]: 105%
Activity [12]: 99%
Activity [13]: 115%
inhibition [14]: inactive
Activity [15]: 113%
IC50 [16]: 4.93 µM
inhibition [17]: inactive
inhibition [18]: inactive
Activity [19]: 108%
inhibition [20]: inactive
inhibition [21]: inactive
inhibition [22]: inactive
inhibition [23]: inactive
